# Screening results deposited in PubChem BioAssay by several laboratories.
# UPR CHOP act = activators of apoptotic arm of unfolded protein response (CHOP). AID 449763. activation, % at 10 µM. hit rate 0.34% among 330,000. CHO-CHOP luciferase reporter, UPR activation, luminescence; percent of tunicamycin response over DMSO baseline;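 active = at 10 µM dose, activation of 40% or more, normalized to positive control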;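 note: 100% = tunicamycin at 10 µg/mL and 0% = DMSO alone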
#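 System: CHO-CHOP luciferase reporter cell line | Buffer or medium: F12 medium containing 10% fetal bovine serum | Doses: One dose, 10 µM in 0.5% DMSO | Times: 6 h compound exposure at 37 °C after overnight seeding | Signal: Luciferase luminescence | Read-out: % activation vs tunicamycin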
# XBP1 UPR activ = adaptive UPR (XBP1) activation; hit rate 0.33% among 330,000; CHO-XBP1 luciferase reporter, IRE1-XBP1 UPR activation, luminescence; percent of tunicamycin response, DMSO as zero; activation, % at 20 µM;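 active = versus positive control, 20 µM dose yields 30% or more activation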;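 note: 100% = tunicamycin at 10 µg/mL and 0% = DMSO only wells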
#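 incubation = overnight seeding at 37 °C, 6 h compound treatment at 37 °C | assay system = CHO-XBP1 cells stably carrying IRE1-XBP1-driven luciferase reporter | input = 1000 cells per well | detection = luciferase luminescence | dosing = single point, 20 µM final compound, 1% DMSO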
# p-CIP stab down = compounds decreasing mouse p/CIP protein stability; Q05BA5; decrease of EGFP signal, % at 10 µM; F442A p/CIP-EGFP cells, EGFP fluorescence, 16 h; hit rate 0.01% among 290,000;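 active = EGFP signal decrease of at least 30% at 10 µM or well 3 SD below plate mean, unless failing retest; inactive = the rest, including hits failing retest or dose response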
# Target sequence (Q05BA5 1-1403): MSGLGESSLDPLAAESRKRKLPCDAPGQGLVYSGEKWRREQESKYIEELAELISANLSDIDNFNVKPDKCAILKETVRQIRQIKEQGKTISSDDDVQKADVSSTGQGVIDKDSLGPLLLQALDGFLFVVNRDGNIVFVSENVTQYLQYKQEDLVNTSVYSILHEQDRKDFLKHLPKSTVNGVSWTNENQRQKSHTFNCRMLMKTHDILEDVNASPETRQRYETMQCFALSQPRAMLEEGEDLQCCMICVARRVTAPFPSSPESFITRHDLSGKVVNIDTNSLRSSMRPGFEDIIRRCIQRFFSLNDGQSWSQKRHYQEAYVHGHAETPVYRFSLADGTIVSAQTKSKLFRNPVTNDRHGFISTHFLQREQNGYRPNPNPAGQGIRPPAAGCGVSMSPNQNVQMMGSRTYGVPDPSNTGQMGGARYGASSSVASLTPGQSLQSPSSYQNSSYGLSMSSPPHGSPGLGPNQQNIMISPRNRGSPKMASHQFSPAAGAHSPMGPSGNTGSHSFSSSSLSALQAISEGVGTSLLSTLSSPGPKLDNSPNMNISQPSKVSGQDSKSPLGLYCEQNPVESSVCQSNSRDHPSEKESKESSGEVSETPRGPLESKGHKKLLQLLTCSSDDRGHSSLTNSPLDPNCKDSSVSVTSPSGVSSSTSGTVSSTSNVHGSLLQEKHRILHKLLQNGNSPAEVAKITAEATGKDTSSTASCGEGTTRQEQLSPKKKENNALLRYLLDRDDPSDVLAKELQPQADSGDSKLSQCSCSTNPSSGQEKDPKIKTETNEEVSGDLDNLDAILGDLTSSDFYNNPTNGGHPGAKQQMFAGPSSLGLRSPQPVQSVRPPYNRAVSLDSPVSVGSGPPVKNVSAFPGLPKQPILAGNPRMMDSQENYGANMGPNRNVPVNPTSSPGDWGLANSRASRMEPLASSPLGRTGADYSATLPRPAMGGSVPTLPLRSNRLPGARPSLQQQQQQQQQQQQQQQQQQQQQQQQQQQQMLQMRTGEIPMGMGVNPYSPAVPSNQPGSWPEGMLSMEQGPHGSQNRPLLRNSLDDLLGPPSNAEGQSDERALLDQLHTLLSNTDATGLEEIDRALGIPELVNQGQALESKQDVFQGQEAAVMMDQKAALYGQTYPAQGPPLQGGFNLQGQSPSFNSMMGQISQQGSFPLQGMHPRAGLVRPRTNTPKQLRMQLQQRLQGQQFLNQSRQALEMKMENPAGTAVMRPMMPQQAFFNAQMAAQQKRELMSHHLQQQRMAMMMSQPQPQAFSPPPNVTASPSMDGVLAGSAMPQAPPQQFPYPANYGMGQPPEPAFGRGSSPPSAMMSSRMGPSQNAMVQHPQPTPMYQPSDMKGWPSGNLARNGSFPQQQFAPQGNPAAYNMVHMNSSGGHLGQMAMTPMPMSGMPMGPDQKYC
# CHOP inhibitor = CHOP inhibition in unfolded protein response | CHO-K1 CHOP-promoter luciferase, tunicamycin-induced, 15-18 h | inhibition, % at 10 µM | hit rate 3.8% among 220,000;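 active = compounds that reduced the stress-induced luciferase reporter signal by more than about 70% of percent inhibition, limit read from the data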;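 note: 0% = tunicamycin plus vehicle and 100% = wells without tunicamycin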
# Beta2AR agonist = activates human beta-2 adrenergic receptor causing internalization. P07550. Am2.2-beta2AR cells, FAP receptor internalization, flow cytometry. response, % (no concentration beside the values). hit rate 0.43% among 340,000;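 active = response above a set limit, near 3 SD of response in nonfluorescent compounds, cut at about 42% in these data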
# Dynein transport = blocks dynein driven cargo transport along microtubules | z-score, hits read low | hit rate 0.47% among 220,000 | 3617.4 mouse cells, GR-EGFP nuclear translocation imaging; test concentration mostly 20 µM; stimulated with dexamethasone, 1 µM; stronger effect = lower value;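 active = plate z-score of nuclear minus cytoplasmic receptor signal below a set negative limit, without overly bright fluorescence or cell loss, cut at about -3.5 in these data, passing the limit was not always enough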;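 note: z-score of nuclear minus cytoplasmic ring GR-EGFP intensity difference per well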
#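 Also added – dexamethasone, 1.0 µM final · Buffer or medium – tet-free, stripped-serum medium · Schedule – induction 48 h, compound 1 h, agonist 30 min · Detection – formaldehyde fixation, Hoechst nuclear stain, 10x automated fluorescence imaging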
# An asterisk follows results filed as active; nt = no result given. This is one part of a sample in which hits are shown more often than they occur.
SMILES,UPR CHOP act,XBP1 UPR activ,p-CIP stab down,CHOP inhibitor,Beta2AR agonist,Dynein transport
O=C(Nc1cc(S(=O)(=O)N2CCOCC2)ccc1N1CCCCC1)c1ccccc1Br,-1,-4,nt,nt,-4,nt
CC(=O)Nc1ccc(S(=O)(=O)N2CCC(C(=O)NCCC(=O)Nc3ccccc3)CC2)cc1,1,0,0,nt,18,nt
Cc1ccn2c(Nc3ccccc3)c(-c3ccccn3)nc2c1,16,9,1,84*,17,-0.54
COc1ccc(OC(C)C(=O)Nc2ccc(F)cc2F)cc1 (stereo unspecified),-1,-3,8,13,4,0.18
CC(C)On1c(SCC(=O)N(C)C)nc2ccccc2c1=O,1,4,-6,-1,nt,-1.5
CCn1c2ccccc2c(=O)c2ccccc21,0,1,2,28,-8,0.71
CCC(C)(C)C1CCc2nc3ccccc3c(C(=O)OC(C)C(=O)Nc3c(C)n(C)n(-c4ccccc4)c3=O)c2C1 (stereo unspecified),0,7,-6,62,-6,-0.33
CCNc1nc(NCC)n2c(SCC(=O)Nc3cccc(Cl)c3)nnc2n1,-1,0,nt,nt,24,nt
CCN=c1scc(C)n1/N=C/c1cc(Br)c(O)c(Br)c1,-1,2,-13,29,6,-0.77
Nc1nc(-c2ccccn2)nc(N)c1Cc1ccc(Cl)cc1Cl,34,43*,4,46,-9,-0.23
CN(c1ccccc1)S(=O)(=O)c1cccc(NC(=O)c2ccc(Cl)c([N+](=O)[O-])c2)c1,7,-1,nt,nt,19,nt
O=C(Nc1nc(-c2ccccc2)cs1)c1ccc(N2CCOCC2)c([N+](=O)[O-])c1,0,-3,-2,79*,29,-0.44
O=[N+]([O-])c1ccccc1/C=N/Nc1nc(N2CCCC2)nc(N2CCCC2)n1,-2,-1,-9,75*,-1,-1.3
Cc1cc(CSc2ccccc2)ccc1NC(=O)c1ccc(Br)cc1,1,4,5,96*,14,0.63
COC(=O)c1[nH]c2ccc(F)cc2c1NC(=O)Nc1ccc(OC)cc1,-2,-2,-10,-31,3,0.19
COC(=O)n1c(SC)nc2ccccc21,1,0,-8,16,78*,3.5
COc1ccc(CNC(=O)COC(=O)C2CCC(C(C)(C)C)CC2)cc1 (stereo unspecified),-1,-1,0,90*,-2,-0.15
Cc1cccc(NC(=S)N=Nc2c(O)[nH]c3ccccc23)c1,16,0,8,87*,0,-0.17
Cc1ccc(/C=C2\SC(=S)N(CCCC(=O)NNC(=O)c3ccccc3O)C2=O)cc1,-8,-6,-2,98*,1,2.9
O=C(O)CCSc1nc(C(F)(F)F)cc(=O)n1-c1ccccc1,0,1,-5,-12,-1,0.091
CCCC(c1nnnn1C(C)(C)CC)N(Cc1ccco1)Cc1cc2ccc(OC)cc2[nH]c1=O (stereo unspecified),nt,nt,-8,91*,16,-1.1
Clc1ccc(N=c2ssnc2Cl)cc1,2,-1,8,20,1,-4.3*
O=C(Cc1ccccc1)Nc1nc(=O)c2ccccc2s1,2,0,-3,20,5,2.3
CCn1c(COc2ccccc2)nnc1SCc1ccc(C#N)cc1,-1,-4,-6,3,0,0.77
COc1ccc2cc3c(N)nn(C(=O)c4cccc(F)c4)c3nc2c1,0,3,-10,37,11,0.98
SMILES,UPR CHOP act,XBP1 UPR activ,p-CIP stab down,CHOP inhibitor,Beta2AR agonist,Dynein transport
CCN(CC)S(=O)(=O)c1ccc(N2CCOCC2)c(NC(=O)CC2OC(=O)c3ccccc32)c1 (stereo unspecified),-2,-4,nt,nt,4,nt
CCC(C)(C)NC(=O)C(c1ccc(F)cc1)N(Cc1ccco1)C(=O)c1cnccn1 (stereo unspecified),-2,-2,1,-22,8,0.22
COC(=O)Nc1nc(-c2ccccc2)c(C(=O)c2ccc(Cl)cc2)s1,-2,16,-12,12,0,0.8
CCc1nc2ccccc2c(C(=O)OCC(=O)Nc2ccc(S(=O)(=O)N3CCOCC3)cc2)c1C,-1,-2,5,74*,16,0.028
Cc1cc2cc(CNC(=O)c3cc4ccccc4o3)ccc2n1C,0,-2,-17,89*,nt,1.1
COc1cc(CNC(C)(C)CO)cc(Br)c1OCc1ccccc1,1,-1,-4,-12,12,0.44
CCOC(=O)c1c(NC(=O)CN2CCCCC2)sc(CN(C)C)c1-c1ccccc1,1,-1,-7,-7,4,0.25
Oc1[nH]c2ccccc2c1N=Nc1ccccc1F,9,6,-13,91*,8,-0.88
O=C(CCNS(=O)(=O)c1cccc2nsnc12)NCc1ccco1,-1,-2,7,36,2,-0.38
COc1ccc(NCc2ccc(OC)c(OC)c2)cc1,4,3,-25,13,nt,0.027
CCCC(=O)Nc1ccc2oc(-c3ccc(OC)c(Br)c3)nc2c1,2,8,-1,96*,6,-0.037
c1ccc2c(c1)CCN(c1ncnc3c1[nH]c1ccccc13)C2,7,7,-11,71*,12,nt
CCc1cc2c(COC(=O)c3cccc(S(C)(=O)=O)c3)cc(=O)oc2cc1O,-1,2,8,nt,61*,nt
Cc1ccc(N(C)C(=O)N2CCN(S(=O)(=O)c3ccc(C)c(C)c3)CC2)cc1,1,0,-9,73*,0,-0.32
O=[N+]([O-])c1nn(-c2ccc3c(c2)OCCO3)n(O)c1=Nc1ccccc1,-7,-3,-3,88*,4,-0.31
Cc1ccc(NC(=O)COC(=O)Cn2ccc(=O)[nH]c2=O)cc1C,3,5,nt,nt,0,nt
CCOc1ccc(-n2cc(C(=O)Nc3ccc(Cl)cn3)c3cc(OC)c(OC)cc3c2=O)cc1,1,5,-3,39,11,-0.22
CCC(C(=O)OC(C)C)c1ccc2ccccc2c1 (stereo unspecified),2,-4,nt,nt,-1,nt
CCN(CC)S(=O)(=O)c1cccc(-c2n[nH]c(=S)n2/N=C/c2ccc(Br)cc2)c1,-1,1,2,90*,-8,-0.47
c1ccc(CN2CCN(c3nc(-c4ccccc4)nc4ccccc34)CC2)cc1,1,2,-13,33,-3,0.16
COc1ccc(C(=O)CN2C(=O)c3ccccc3S2(=O)=O)cc1,-7,-8,-12,53,-7,0.16
CC(C)=CCc1cc(-c2oc3cc(O)cc(O)c3c(=O)c2O)ccc1O,1,2,nt,nt,-8,nt
Cc1ccc2nc(-c3ccccn3)c(Nc3ccccc3C)n2c1,19,7,-6,77*,9,1.6
O=C(NCc1ccco1)/C(=C/c1ccc(C(F)(F)F)cc1)c1nc2ccccc2[nH]1,8,4,-2,89*,-12,-0.96
c1ccc2nc(-c3nc4ccccc4o3)ccc2c1,-8,-4,-3,71*,-28,-1.3
Nc1c(C(=O)NC2CCCC2)c2nc3ccccc3nc2n1N,2,0,-6,74*,-25,-0.6
